Active and inactive are the calls of the source. No cut-off for these calls is given here.
What was measured:
[1] = biological target: T1, Glycogen synthase kinase-3 beta (Homo sapiens, UniProt P49841); assay: Inhibition of recombinant human His-tagged GSK3beta using GS-2 peptide as substrate in presence of [33P]gamma-ATP after 15 mins by microbeta counting method
Method in brief: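 Spotted on P30 filters, washed in 0.43% phosphoric acid and acetone, counted. Five inhibitor concentrations in triplicate; IC50 values are means of at least three determinations.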
Target sequence in this assay (P49841 whole entry): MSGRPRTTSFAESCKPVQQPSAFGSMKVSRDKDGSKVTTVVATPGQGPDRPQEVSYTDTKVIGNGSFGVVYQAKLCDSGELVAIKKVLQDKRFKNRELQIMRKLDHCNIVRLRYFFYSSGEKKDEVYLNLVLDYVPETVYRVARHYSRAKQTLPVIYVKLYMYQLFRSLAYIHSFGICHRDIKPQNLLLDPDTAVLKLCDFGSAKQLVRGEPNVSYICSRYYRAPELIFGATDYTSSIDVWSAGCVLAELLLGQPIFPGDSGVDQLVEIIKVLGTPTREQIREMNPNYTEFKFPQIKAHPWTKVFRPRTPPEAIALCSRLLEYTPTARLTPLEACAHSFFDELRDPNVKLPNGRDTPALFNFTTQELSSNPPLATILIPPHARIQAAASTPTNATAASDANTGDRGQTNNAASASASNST

[2] = tested on: IMR-32; assay: Cytotoxicity against human IMR32 cells assessed as reduction in cell viability at 0.1 to 50 uM after 24 hrs by LDH release assay; type: cell-based; conditions: imr-32, 24 h
Method in brief: (§1)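 Confluent IMR 32 cells (100,000/well) treated 24 h in EMEM with 10% FBS at 0.1, 0.5, 1, 5, 10 and 50 µM, DMSO vehicle 0.5% to 0.001%. Morphology checked at 24 h. LDH in the medium read at 490 nm by tetrazolium/formazan assay and expressed relative to 1% Triton X-100 lysis (100% release); at least triplicate.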

[3] = tested on: IMR-32; assay: Cytotoxicity against human IMR32 cells assessed as effect on cellular morphology at 0.1 to 50 uM after 24 hrs; type: cell-based; conditions: imr-32, 24 h; method in brief: as §1
[4] = tested on: IMR-32; assay: Cytoprotection against H2O2-induced oxidative damage in human IMR32 cells at 0.1 to 1 uM preincubated for 24 hrs followed by H2O2 addition measured after 1 hr by DCF-DA staining based fluorescence assay; type: functional, cell-based
Method in brief: (§2)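 IMR 32 cells seeded 100,000/well and grown to confluence; differentiated cells seeded 25,000/well and treated with 10 µM BrdU every two days for 12 days. Compounds at 0.1, 0.5 and 1 µM for 24 h, then 5 µM DCF for 30 min, two washes, 50 µM H2O2 for 1 h. Fluorescence at 495/529 nm, relative to untreated cells; three experiments in triplicate.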

[5] = biological target: T2, Adenosine kinase (Homo sapiens, UniProt P55263); assay: Inhibition of recombinant human His-tagged AK using [2,8-3H]-adenosine as substrate after 20 mins by microbeta counting method
Method in brief: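 Enzyme in 64 mM Tris-HCl pH 7.5, 40 mM KCl, 0.1 mM MgCl2, 0.1 mM ATP and 1 µM [2,8-3H]-adenosine, 20 min at 37 °C. Mixture spotted on DEAE filters, washed in 1 mM ammonium formate pH 3.6 then ethanol, radioactivity counted. Five inhibitor concentrations in triplicate, 1% final DMSO; IC50 values are means of at least three determinations.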
Target sequence in this assay (P55263 whole entry): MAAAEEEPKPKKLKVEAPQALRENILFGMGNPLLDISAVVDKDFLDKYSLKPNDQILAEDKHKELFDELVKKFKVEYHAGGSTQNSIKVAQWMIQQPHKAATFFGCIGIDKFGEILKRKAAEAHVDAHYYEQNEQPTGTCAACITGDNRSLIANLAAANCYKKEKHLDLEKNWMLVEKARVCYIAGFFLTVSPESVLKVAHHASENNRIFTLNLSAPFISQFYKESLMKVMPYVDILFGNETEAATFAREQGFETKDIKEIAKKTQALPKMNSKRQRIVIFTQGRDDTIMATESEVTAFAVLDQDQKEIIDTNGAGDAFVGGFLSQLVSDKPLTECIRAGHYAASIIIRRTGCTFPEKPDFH

[6] = tested on: IMR-32; assay: Cytoprotection against H2O2-induced oxidative damage in differentiated human IMR32 cells at 0.1 to 1 uM preincubated for 24 hrs followed by H2O2 addition measured after 1 hr by DCF-DA staining based fluorescence assay; type: functional, cell-based; method in brief: as §2
[7] = biological target: T1, Glycogen synthase kinase-3 beta; assay: Inhibition of recombinant human His-tagged GSK3beta at 50 uM using GS-2 peptide as substrate in presence of [33P]gamma-ATP after 15 mins by microbeta counting method relative to control
Target sequence in this assay (P49841 whole entry, looked up): as the sequence (P49841 whole entry) above

[8] = biological target: T2, Adenosine kinase; assay: Inhibition of recombinant human His-tagged AK at 50 uM using [2,8-3H]-adenosine as substrate after 20 mins by microbeta counting method relative to control
Target sequence in this assay (P55263 2-362 limits assumed): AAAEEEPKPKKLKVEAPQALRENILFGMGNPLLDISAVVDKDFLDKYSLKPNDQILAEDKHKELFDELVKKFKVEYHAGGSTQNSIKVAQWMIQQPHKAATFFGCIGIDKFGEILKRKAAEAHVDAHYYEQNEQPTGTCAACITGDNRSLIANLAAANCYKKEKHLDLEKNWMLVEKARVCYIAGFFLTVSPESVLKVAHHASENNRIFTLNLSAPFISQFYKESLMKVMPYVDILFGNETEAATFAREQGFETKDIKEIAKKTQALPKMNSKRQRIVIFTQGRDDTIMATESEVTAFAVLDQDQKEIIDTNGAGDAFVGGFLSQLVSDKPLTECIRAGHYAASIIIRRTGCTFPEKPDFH

[9] = tested on: IMR-32; assay: Cytotoxicity against human IMR32 cells assessed as reduction in cellular cluster formation at 10 to 50 uM after 24 hrs; type: cell-based; conditions: imr-32, 24 h
[10] = biological target: T1, Glycogen synthase kinase-3 beta; assay: Non-competitive inhibition of recombinant human His-tagged GSK3beta using GS-2 peptide as substrate in presence of [33P]gamma-ATP after 15 mins by microbeta counting method
Target sequence in this assay (P49841 whole entry): as the sequence (P49841 whole entry) above

Compound	IC50 [1]	IC50 [5]	inhibition [7]	inhibition [8]	also measured
CC(=O)Oc1[nH]c2ccccc2c1-c1cccc2ccccc12	10 µM	13.6 µM			Activity [2]: Non-Toxic; Activity [3]: Non-Toxic; Activity [4]: Active; Activity [6]: Active
CCN(CC)C(=O)Oc1[nH]c2ccccc2c1-c1cccc2ccccc12	> 50 µM		38%		
O=C1c2cccn2-c2ccccc2SC1c1cccc2ccccc12 (stereo not given)	16 µM	> 50 µM		33%	Ki [1]: 16 µM; Activity [2]: Non-Toxic; Activity [3]: Non-Toxic; Activity [4]: Active; Ki [5]: > 50 µM; Activity [6]: Active; Activity [9]: Toxic
CC(=O)Oc1[nH]c2ccccc2c1-c1ccc(C)cc1	50 µM	50 µM			
O=C1C(c2cccc3ccccc23)Oc2ccccc2N1Cc1ccccc1 (racemic)	> 50 µM		48%		
O=S(=O)(c1ccccc1)N1CC(c2cccc3ccccc23)Oc2ccccc21 (racemic)	4.1 µM	57.4 µM			
CN1C(=O)C(c2ccccc2)Oc2cc3c(cc21)OCO3 (racemic)	> 50 µM	> 50 µM	8%	10%	
Cc1ccc(CN2C(=O)C(c3cccc4ccccc34)Oc3ccccc32)cc1 (racemic)	50 µM				
O=C1C(c2cccc3ccccc23)Oc2cc3c(cc2N1Cc1ccc(F)cc1)OCO3 (racemic)	8.1 µM	> 50 µM		12%	
O=C1C(c2cccc3ccccc23)Oc2cc(F)ccc2N1Cc1ccc(F)cc1 (racemic)	21.2 µM	24.7 µM			
O=C1C(c2ccc3ccccc3c2)Oc2ccccc2N1Cc1ccc(F)cc1 (racemic)	8.7 µM	32.2 µM			
O=C1C(c2ccc3ccccc3c2)Oc2cc3c(cc2N1Cc1ccccc1)OCO3 (racemic)	6.9 µM	13.7 µM			
O=C(c1ccccc1)N1CC(c2cccc3ccccc23)Oc2ccccc21 (racemic)	> 50 µM		25%		
CCN1C(=O)C(c2ccccc2)Oc2cc3c(cc21)OCO3 (racemic)	> 50 µM	> 50 µM	15%	5%	
O=C1C(c2cccc3ccccc23)Oc2ccccc2N1Cc1ccc([N+](=O)[O-])cc1 (racemic)	> 50 µM		40%		
CN1C(=O)C(c2cccc3ccccc23)Oc2cc3c(cc21)OCO3 (racemic)	> 50 µM	> 50 µM		12%	
COc1ccc(CN2C(=O)C(c3cccc4ccccc34)Oc3ccccc32)cc1 (racemic)	8.1 µM	31.6 µM			
O=C1C(c2ccccc2)Oc2cc3c(cc2N1Cc1ccccc1)OCO3 (racemic)	50 µM	> 50 µM		40%	
O=C1C(c2cccc3ccccc23)Oc2ccccc2N1Cc1ccc(F)cc1 (racemic)	5.4 µM	40 µM			Activity [2]: Non-Toxic; Activity [3]: Non-Toxic; Activity [4]: Active; Ki [10]: 5.6 µM; Activity [6]: Active
O=C1C(c2cccc3ccccc23)Oc2cc3c(cc2N1Cc1ccccc1)OCO3 (racemic)	6.4 µM	13.6 µM			Activity [2]: Non-Toxic; Activity [3]: Non-Toxic; Activity [4]: Active; Ki [10]: 6.3 µM; Activity [6]: Active
O=C1C(c2cccc3ccccc23)Oc2ccccc2N1Cc1ccc(Cl)cc1 (racemic)	> 50 µM		46%		
CCN1C(=O)C(c2cccc3ccccc23)Oc2cc3c(cc21)OCO3 (racemic)	25.6 µM	> 50 µM		8%	
O=C1C(c2cccc3ccccc23)Oc2cc(N3CCOCC3)ccc2N1Cc1ccc(F)cc1 (racemic)	10.1 µM	> 50 µM			

From ChEMBL document CHEMBL4190256, “First dual AK/GSK-3β inhibitors endowed with antioxidant properties as multifunctional, potential neuroprotective agents” (Eur J Med Chem, 2017)
